Our source for the inhibition, Activity and IC50 values is ChEMBL document CHEMBL1250448, “Inhibitor hijacking of Akt activation” (Nat Chem Biol, 2009).

Active and inactive are the calls of the source. The rule behind the calls is not given here. Some results are limits rather than exact numbers.

The target of assay [1] is T1, RAC-alpha serine/threonine-protein kinase (Homo sapiens, UniProt P31749). The experiment in a line: Inhibition of wild type AKT1 expressed in HEK293 cells assessed as reduction of IGF1-induced GSK3-beta Ser9 phosphorylation treated 20 mins before IGF1 stimulation by immunoblotting. The assay is classed as cell-based. Put shortly: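 Untransfected HEK293 cells carrying endogenous Akt were serum-starved overnight. They were treated with compound for 20 min, then stimulated with 50 ng/ml IGF-1 for 10 min. DMSO stocks were diluted 1:1000. Lysates in Tris pH 7.5/Triton buffer with phosphatase inhibitors were immunoblotted for GSK3β Ser9 and Akt Thr308/Ser473 phosphorylation, read by ECL.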
On the technique in general: In western blotting, separated proteins are transferred to a membrane and probed.

Assay [2] deals with HEK-293T. The experiment in a line: Induction myristoylated AKT2 M225G mutant Thr308 hyperphosphorylation expressed in HEK293T cells at 10 uM after 30 mins by immunoblotting. The assay is classed as cell-based.
Assay [3] relates to HEK-293T. The experiment in a line: Induction myristoylated AKT2 M225G mutant Ser473 hyperphosphorylation expressed in HEK293T cells at 10 uM after 30 mins by immunoblotting. The assay is classed as cell-based.
Assay [4] concerns RAC-alpha serine/threonine-protein kinase (Homo sapiens), P31749 [M227G]. The experiment in a line: Induction of myristoylated AKT1 M227G mutant Thr308 hyperphosphorylation expressed in HEK293 cells after 30 mins by immunoblotting. The settings on record: HEK-293.
The test system is the same in assay [5]. The experiment in a line: Induction of myristoylated AKT1 M227G mutant Ser473 hyperphosphorylation expressed in HEK293 cells after 30 mins by immunoblotting. The settings on record: HEK-293.
The test system of assay [6] is HEK-293T. The experiment in a line: Induction of nonmyristoylated AKT2 M225G and kinase dead D289A mutant Thr308 hyperphosphorylation expressed in HEK293T cells at 10 uM after 30 mins by immunoblotting. It is filed as cell-based.
Assay [7] has as its target T1, RAC-alpha serine/threonine-protein kinase. The experiment in a line: Induction of AKT1 Ser473 phosphorylation expressed in IGF1-stimulated HEK293 cells treated 20 mins before IGF1 stimulation by immunoblotting. It is filed as cell-based. In short, it runs like this: (§1)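 HEK293 cells (not transfected), serum-starved overnight, then given inhibitor for 20 min before 50 ng/ml IGF-1 for a further 10 min. Cells detached in ice-cold Ca/Mg-free PBS with 0.04% EDTA and lysed in Tris pH 7.5 Triton buffer with protease/phosphatase inhibitors. Lysates cleared at 14000 g, protein equalised by Bradford, and pThr308, pSer473 and GSK3β pSer9 read by immunoblot with ECL.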

The target is the same in assay [8]. The experiment in a line: Induction of AKT1 Thr308 phosphorylation expressed in IGF1-stimulated HEK293 cells treated 20 mins before IGF1 stimulation by immunoblotting. The assay is classed as cell-based. Put shortly: as §1
For assay [9] the target is unchanged. The experiment in a line: Inhibition of myristoylated wild type AKT1 expressed in HEK293T cells by in vitro immunoprecipitation kinase assay. It is filed as cell-based, HEK-293T. In short, it runs like this: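 Myristoylated HA-tagged wild-type or analog-sensitive Akt1/2/3 expressed in HEK293T cells, then immunoprecipitated on anti-HA matrix. The immunoprecipitate was used in an in vitro kinase assay with Tris pH 7.5 buffer containing 10 mM MgCl2, β-glycerophosphate, orthovanadate and 2 mM DTT. IC50 determined from inhibitor titration.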

Assay [10] concerns HEK-293T. The experiment in a line: Induction of myristoylated AKT3 M229G mutant Ser473 hyperphosphorylation expressed in HEK293T cells at 10 uM after 30 mins by immunoblotting. It is filed as cell-based.
In assay [11] the test system is HEK-293T. The experiment in a line: Induction of myristoylated AKT3 M229G mutant Thr308 hyperphosphorylation expressed in HEK293T cells at 10 uM after 30 mins by immunoblotting. The assay is classed as cell-based.
Assay [12] relates to RAC-alpha serine/threonine-protein kinase (Homo sapiens), P31749 [M227G]. The experiment in a line: Inhibition of myristoylated AKT1 M227G mutant expressed in HEK293T cells assessed as reduction of GSK3-beta Ser9 phosphorylation after 30 mins by immunoblotting. The assay is classed as cell-based. As to conditions: HEK-293T.
Assay [13] relates to HEK-293T. The experiment in a line: Induction of myristoylated AKT2 M225G and kinase dead D289A mutant Thr308 hyperphosphorylation expressed in HEK293T cells at 10 uM after 30 mins by immunoblotting. It is filed as cell-based.
Assay [14] has as its target RAC-alpha serine/threonine-protein kinase (Homo sapiens, UniProt P31749, M227G). The experiment in a line: Inhibition of myristoylated AKT1 M227G mutant expressed in HEK293T cells by in vitro immunoprecipitation kinase assay. The assay is classed as cell-based, HEK-293T. In short, it runs like this: (§2)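 Myristoylated HA-tagged Akt (wild-type or analog-sensitive isoforms) was transfected by Lipofectamine into HEK293T cells. Cells were lysed in Tris pH 7.5/NaCl/EDTA/EGTA/Triton buffer with protease and phosphatase inhibitors. Akt was immunoprecipitated overnight at 4°C on BSA-blocked anti-HA matrix, and the washed immunoprecipitate was used for the in vitro kinase assay. IC50 was determined from kinase activity.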

Assay [15] in a line: Inhibition of myristoylated AKT2 M225G mutant expressed in HEK293T cells by in vitro immunoprecipitation kinase assay. The assay is classed as cell-based. As to conditions: hek-293t. In short, it runs like this: as §2
Assay [16] can be described thus: Inhibition of myristoylated AKT3 M229G mutant expressed in HEK293T cells by in vitro immunoprecipitation kinase assay. It is filed as cell-based. The settings on record: hek-293t. In short, it runs like this:
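Myristoylated HA-tagged Akt3 was expressed in HEK293T cells, which were lysed in Tris pH 7.5 buffer containing Triton X, protease and phosphatase inhibitors. Lysates were protein-normalised and immunoprecipitated overnight at 4°C on BSA-blocked anti-HA matrix. Kinase activity of the immunoprecipitate was measured in vitro across inhibitor concentrations to derive IC50.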

T1 sequence (P31749 whole entry): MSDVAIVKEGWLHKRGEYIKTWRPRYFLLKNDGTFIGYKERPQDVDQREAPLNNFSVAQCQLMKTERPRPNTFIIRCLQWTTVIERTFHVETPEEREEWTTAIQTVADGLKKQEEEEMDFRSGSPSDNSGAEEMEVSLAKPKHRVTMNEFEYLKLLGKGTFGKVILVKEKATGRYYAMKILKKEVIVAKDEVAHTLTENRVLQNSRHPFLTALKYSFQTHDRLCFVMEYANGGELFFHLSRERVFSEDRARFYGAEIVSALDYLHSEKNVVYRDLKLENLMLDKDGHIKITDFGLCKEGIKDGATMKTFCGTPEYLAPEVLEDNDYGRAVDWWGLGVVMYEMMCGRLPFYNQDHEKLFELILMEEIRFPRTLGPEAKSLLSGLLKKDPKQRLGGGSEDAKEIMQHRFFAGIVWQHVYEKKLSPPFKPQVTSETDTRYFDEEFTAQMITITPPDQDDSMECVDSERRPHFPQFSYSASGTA
RAC-alpha serine/threonine-protein kinase (Homo sapiens), P31749 [M227G], sequence (P31749 whole entry M227G): as the sequence (P31749 whole entry) above, with M227G counted along it
RAC-alpha serine/threonine-protein kinase (Homo sapiens, UniProt P31749, M227G), sequence (P31749 whole entry M227G, canonical isoform): as the sequence (P31749 whole entry) above, with M227G counted along it

As usually defined, the IC50 is the concentration that inhibits the measured activity by half. The low end stands for higher potency, the high end for lower potency. For `CC(C)(C)n1nc(Cc2cccc(I)c2)c2c(N)ncnc21`, the inhibition result in assay [1] was “inactive”. Further, the outcome in the assay with HEK-293T [2], in the assay with HEK-293T [3], with HEK-293T [6], with HEK-293T [10], with HEK-293T [11] and in the assay with HEK-293T [13] was Active. The Activity result in assay [4] and in [5] was “Dose-dependent effect” in each case. The outcome in assay [7] and in [8] was inactive. Further, the IC50 is > 10000 nM in assay [9], 28 nM in assay [14], 240 nM in assay [15] and 120 nM in assay [16]. In addition, the inhibition entry in [12] is “Active”.
